Columns and labels:
Format in all cases: functional
Streptococcus viridans = test: Antimicrobial activity against Streptococcus viridans group clinical isolate by broth microdilution method
Procedure, shortened: (§1)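 Streptococcal isolates were tested by CLSI broth microdilution in cation-adjusted Mueller-Hinton broth supplemented with 3% lysed horse blood. The read-out was the MIC, with MIC90 (μg/ml) reported per group. Ceftriaxone, levofloxacin and imipenem served as comparators.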

Streptococcus pneumoniae [1] = test: Antimicrobial activity against penicillin-susceptible Streptococcus pneumoniae by broth microdilution method; procedure, shortened: as §1
Streptococcus pneumoniae [2] = test: Antimicrobial activity against levofloxacin-resistant Streptococcus pneumoniae by broth microdilution method
Procedure, shortened: (§2)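 CLSI broth microdilution in cation-adjusted Mueller-Hinton broth with 3% lysed horse blood, against streptococcal clinical isolates of the stated phenotype. Ceftaroline was compared with ceftriaxone, levofloxacin and imipenem. Activity was expressed as MICs (MIC90 in μg/ml).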

Streptococcus pneumoniae [3] = test: Antimicrobial activity against penicillin-resistant Streptococcus pneumoniae by broth microdilution method; procedure, shortened: as §2
Streptococcus pyogenes [4] = test: Antimicrobial activity against macrolide-resistant Streptococcus pyogenes by broth microdilution method; procedure, shortened: as §2
Streptococcus pyogenes [5] = test: Antimicrobial activity against macrolide-susceptible Streptococcus pyogenes by broth microdilution method; procedure, shortened: as §2
Staphylococcus aureus [6] = test: Antimicrobial activity against methicillin-resistant Staphylococcus aureus by broth microdilution method
Procedure, shortened: (§3)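 Isolates of the stated resistance phenotype were tested by CLSI broth microdilution in unsupplemented cation-adjusted Mueller-Hinton broth. Ceftaroline was compared with ceftriaxone, levofloxacin and imipenem. Activity was expressed as MICs (MIC90 in μg/ml).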

Streptococcus agalactiae = test: Antimicrobial activity against Streptococcus agalactiae by broth microdilution method; procedure, shortened: as §1
Enterococcus faecium [7] = test: Antimicrobial activity against Enterococcus faecium by broth microdilution method
Procedure, shortened: (§4)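 Clinical isolates were tested by CLSI broth microdilution in unsupplemented cation-adjusted Mueller-Hinton broth. The read-out was the MIC, reported as MIC90 (μg/ml) per species or phenotypic group. Ceftriaxone, levofloxacin and imipenem were run in parallel as comparators.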

Pseudomonas aeruginosa [8] = test: Antimicrobial activity against Pseudomonas aeruginosa by broth microdilution method; procedure, shortened: as §4
Staphylococcus aureus [9] = test: Antimicrobial activity against methicillin-susceptible Staphylococcus aureus by broth microdilution method; procedure, shortened: as §4
Klebsiella pneumoniae [10] = test: Antimicrobial activity against ESBL-negative Klebsiella pneumoniae by broth microdilution method; procedure, shortened: as §4
Staphylococcus [11] = test: Antimicrobial activity against methicillin-susceptible coagulase-negative Staphylococcus by broth microdilution method; procedure, shortened: as §4
Staphylococcus aureus [12] = test: Antimicrobial activity against vancomycin-intermediate Staphylococcus aureus by broth microdilution method; procedure, shortened: as §4
[13] = system: Stenotrophomonas maltophilia; test: Antimicrobial activity against Stenotrophomonas maltophilia by broth microdilution method; procedure, shortened: as §4
Haemophilus influenzae [14] = test: Antimicrobial activity against beta-lactamase-negative ampicillin resistant Haemophilus influenzae by broth microdilution method
Procedure, shortened: (§5)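 CLSI broth microdilution in Haemophilus test medium (cation-adjusted Mueller-Hinton base) against clinical H. influenzae isolates of the stated phenotype. Ceftaroline was compared with ceftriaxone, levofloxacin and imipenem. Activity was expressed as MICs (MIC90 in μg/ml).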

Staphylococcus [15] = test: Antimicrobial activity against methicillin-resistant coagulase-negative Staphylococcus by broth microdilution method; procedure, shortened: as §3
Enterobacter cloacae = test: Antimicrobial activity against ESBL-negative Enterobacter cloacae by broth microdilution method; procedure, shortened: as §4
Proteus vulgaris = test: Antimicrobial activity against Proteus vulgaris by broth microdilution method; procedure, shortened: as §4
Enterococcus faecalis [16] = test: Antimicrobial activity against vancomycin-susceptible Enterococcus faecalis by broth microdilution method; procedure, shortened: as §4
Proteus mirabilis = test: Antimicrobial activity against Proteus mirabilis by broth microdilution method; procedure, shortened: as §4
Haemophilus influenzae [17] = test: Antimicrobial activity against beta-lactamase-negative Haemophilus influenzae by broth microdilution method; procedure, shortened: as §5
Staphylococcus aureus [18] = test: Antimicrobial activity against vancomycin-resistant Staphylococcus aureus by broth microdilution method; procedure, shortened: as §3
Klebsiella aerogenes = test: Antimicrobial activity against ESBL-negative Enterobacter aerogenes by broth microdilution method; procedure, shortened: as §4
Shigella sp. = test: Antimicrobial activity against Shigella spp. by broth microdilution method; procedure, shortened: as §4
Providencia rettgeri = test: Antimicrobial activity against Proteus rettgeri by broth microdilution method; procedure, shortened: as §4
Serratia marcescens = test: Antimicrobial activity against Serratia marcescens by broth microdilution method; procedure, shortened: as §4
Pseudomonas aeruginosa [19] = test: Antimicrobial activity against multidrug resistant Pseudomonas aeruginosa by broth microdilution method; procedure, shortened: as §3
Escherichia coli [20] = test: Antimicrobial activity against ESBL-positive Escherichia coli by broth microdilution method; procedure, shortened: as §4
Haemophilus influenzae [21] = test: Antimicrobial activity against beta-lactamase-positive Haemophilus influenzae by broth microdilution method
Procedure, shortened: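 H. influenzae isolates were tested by CLSI broth microdilution using Haemophilus test medium. The MIC was read and MIC90 (μg/ml) reported for the group. Ceftriaxone, levofloxacin and imipenem served as comparators.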

Salmonella sp. = test: Antimicrobial activity against Salmonella spp. by broth microdilution method; procedure, shortened: as §4
Enterococcus faecalis [22] = test: Antimicrobial activity against Enterococcus faecalis by broth microdilution method; procedure, shortened: as §4
Enterococcus faecium [23] = test: Antimicrobial activity against vancomycin-susceptible Enterococcus faecium by broth microdilution method; procedure, shortened: as §4
Moraxella catarrhalis = test: Antimicrobial activity against Moraxella catarrhalis by broth microdilution method; procedure, shortened: as §4
Providencia stuartii = test: Antimicrobial activity against Proteus stuartii by broth microdilution method; procedure, shortened: as §4
Burkholderia cepacia = test: Antimicrobial activity against Burkholderia cepacia by broth microdilution method; procedure, shortened: as §4
Escherichia coli [24] = test: Antimicrobial activity against ESBL-negative Escherichia coli by broth microdilution method; procedure, shortened: as §4
Klebsiella pneumoniae [25] = test: Antimicrobial activity against ESBL-positive Klebsiella pneumoniae by broth microdilution method; procedure, shortened: as §4
Listeria monocytogenes = test: Antimicrobial activity against Listeria monocytogenes by broth microdilution method; procedure, shortened: as §4
Streptococcus pneumoniae [26] = test: Antimicrobial activity against penicillin-intermediate Streptococcus pneumoniae by broth microdilution method; procedure, shortened: as §2
Morganella morganii = test: Antimicrobial activity against Morganella morganii by broth microdilution method; procedure, shortened: as §4
Corynebacterium jeikeium = test: Antimicrobial activity against Corynebacterium jeikeium by broth microdilution method; procedure, shortened: as §4

## C[C@H]1COc2c(N3CCN(C)CC3)c(F)cc3c(=O)c(C(=O)O)cn1c23.C[C@H]1COc2c(N3CCN(C)CC3)c(F)cc3c(=O)c(C(=O)O)cn1c23.O [LEVOFLOXACIN]
Streptococcus viridans
  MIC50: 1 µg/mL
  MIC90: 2 µg/mL
Streptococcus pneumoniae [1]
  MIC50: 1 µg/mL
  MIC90: 2 µg/mL
Streptococcus pneumoniae [2]
  MIC50: 16 µg/mL
  MIC90: > 32 µg/mL
Streptococcus pneumoniae [3]
  MIC50: 1 µg/mL
  MIC90: 1 µg/mL
Streptococcus pyogenes [4]
  MIC: 0.5 µg/mL
  MIC50: 0.5 µg/mL
  MIC90: 0.5 µg/mL
Streptococcus pyogenes [5]
  MIC50: 0.5 µg/mL
  MIC90: 2 µg/mL
Staphylococcus aureus [6]
  MIC50: 8 µg/mL
  MIC90: > 32 µg/mL
Streptococcus agalactiae
  MIC50: 1 µg/mL
  MIC90: 1 µg/mL
Enterococcus faecium [7]
  MIC50: > 32 µg/mL
  MIC90: > 32 µg/mL
Pseudomonas aeruginosa [8]
  MIC50: 2 µg/mL
  MIC90: > 32 µg/mL
Staphylococcus aureus [9]
  MIC50: 0.25 µg/mL
  MIC90: 8 µg/mL
Klebsiella pneumoniae [10]
  MIC50: 0.06 µg/mL
  MIC90: 0.5 µg/mL
Staphylococcus [11]
  MIC50: 0.25 µg/mL
  MIC90: 16 µg/mL
Staphylococcus aureus [12]
  MIC50: 16 µg/mL
  MIC90: 32 µg/mL
[13]
  MIC50: 1 µg/mL
  MIC90: 16 µg/mL
Haemophilus influenzae [14]
  MIC50: 0.03 µg/mL
  MIC90: 0.06 µg/mL
Staphylococcus [15]
  MIC50: 8 µg/mL
  MIC90: > 32 µg/mL
Enterobacter cloacae
  MIC50: 0.03 µg/mL
  MIC90: 0.06 µg/mL
Proteus vulgaris
  MIC50: 0.03 µg/mL
  MIC90: 0.06 µg/mL
Enterococcus faecalis [16]
  MIC: 1 µg/mL
  MIC50: 1 µg/mL
  MIC90: > 32 µg/mL
Proteus mirabilis
  MIC: 0.03 µg/mL
  MIC50: 0.03 µg/mL
  MIC90: 0.25 µg/mL
Haemophilus influenzae [17]
  MIC50: 0.03 µg/mL
  MIC90: 0.03 µg/mL
Staphylococcus aureus [18]
  MIC: 16 µg/mL
Klebsiella aerogenes
  MIC50: 0.06 µg/mL
  MIC90: 0.5 µg/mL
Shigella sp.
  MIC50: 0.03 µg/mL
  MIC90: 0.06 µg/mL
Providencia rettgeri
  MIC50: 0.12 µg/mL
  MIC90: > 32 µg/mL
Serratia marcescens
  MIC50: 0.12 µg/mL
  MIC90: 0.25 µg/mL
Pseudomonas aeruginosa [19]
  MIC50: 32 µg/mL
Escherichia coli [20]
  MIC50: 0.25 µg/mL
  MIC90: 32 µg/mL
Haemophilus influenzae [21]
  MIC50: 0.03 µg/mL
  MIC90: 0.03 µg/mL
Salmonella sp.
  MIC: 0.03 µg/mL
  MIC50: 0.03 µg/mL
  MIC90: 0.06 µg/mL
Enterococcus faecalis [22]
  MIC50: 1 µg/mL
  MIC90: 32 µg/mL
Enterococcus faecium [23]
  MIC50: 2 µg/mL
  MIC90: > 32 µg/mL
Moraxella catarrhalis
  MIC50: 0.03 µg/mL
  MIC90: 0.03 µg/mL
Providencia stuartii
  MIC50: 0.12 µg/mL
  MIC90: > 32 µg/mL
Burkholderia cepacia
  MIC50: 1 µg/mL
  MIC90: 32 µg/mL
Escherichia coli [24]
  MIC50: 0.03 µg/mL
  MIC90: 0.25 µg/mL
Klebsiella pneumoniae [25]
  MIC50: 0.5 µg/mL
  MIC90: 8 µg/mL
Listeria monocytogenes
  MIC: 1 µg/mL
  MIC50: 1 µg/mL
  MIC90: 1 µg/mL
Streptococcus pneumoniae [26]
  MIC50: 1 µg/mL
  MIC90: 1 µg/mL
Morganella morganii
  MIC50: 0.06 µg/mL
  MIC90: 8 µg/mL
Corynebacterium jeikeium
  MIC50: > 32 µg/mL
  MIC90: > 32 µg/mL

— ChEMBL document CHEMBL1629657, “In vitro antimicrobial activity of a new cephalosporin, ceftaroline, and determination of quality control ranges for MIC testing” (2009)
